{"source": "paper PMC4306711", "about": "(The Journal of General Physiology, 2015)", "molecules": {"B1": {"name": "TsVII: β-scorpion toxin from the Brazilian scorpion Tityus serrulatus (protein, UniProt P15226 21-81, looked up)", "Beta-mammal/insect toxin Ts1": "KEGYLMDHEGCKLSCFIRPSGYCGRECGIKKGSSGYCAWPACYCYGLPNWVKVWDRATNKC", "modifications": "ends and bridges not checked"}}, "key": {"[1]": {"test_system": "rNav1.2a/Kv2.1 VSD IV paddle chimera", "assay_type": "cell-based, rat"}, "WT rKv2.1": {"test_system": "WT rKv2.1", "assay": "Two-electrode voltage-clamp of WT rKv2.1 in Xenopus oocytes", "assay_type": "cell-based, rat", "details": "1 µM toxin; 300-ms depolarization to 0 mV, holding −90 mV, tail −60 mV"}, "[2]": {"test_system": "rNav1.2a/Kv2.1 VSD IV R1629A/L1630A paddle chimera", "assay_type": "cell-based, rat", "details": "100 nM AaHII; holding −10 mV, 300-ms step after −150 mV, tail −150 mV"}, "[3]": {"biological_target": "rNav1.2a/Kv2.1 VSD IV chimera L1630A", "details": "read-out: apparent KD, VSD IV chimera L1630A, ref Bosmans et al., 2008; cited from earlier work"}, "[4]": {"test_system": "rNav1.2a/Kv2.1 VSD II paddle chimera", "details": "ref Bosmans et al., 2008; cited from earlier work"}, "[5]": {"test_system": "rNav1.2a/Kv2.1 VSD IV paddle chimera", "details": "electrophysiology; ref Bosmans et al., 2008; cited from earlier work"}, "[6]": {"biological_target": "rNav1.2a/Kv2.1 VSD IV chimera R1629A", "details": "read-out: apparent KD, VSD IV chimera R1629A, ref Bosmans et al., 2008; cited from earlier work"}, "[7]": {"test_system": "isolated rNav1.2a VSD II paddle motif", "assay": "SPR with immobilized rNav1.2a VSD II paddle peptide", "assay_type": "binding, rat", "details": "up to 20 µM toxin, 25°C"}, "rNav1.2a": {"biological_target": "rNav1.2a", "details": "cited from earlier work"}, "[8]": {"test_system": "isolated rNav1.2a VSD IV paddle motif", "assay": "SPR with immobilized rNav1.2a VSD IV paddle peptide", "assay_type": "binding, rat", "details": "50 fmol peptide, heterogeneous ligand model, n = 3", "summary_of_the_method": "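Biotinylated synthetic VSD IV paddle peptide (~50 fmol) captured on neutravidin amine-coupled to a CM5 chip. Run at 25°C in 50 mM phosphate, pH 7.2. Toxin at 15–2,000 nM injected at 20 µl/min after a steady baseline; control flow cell subtracted; regenerated with 1 M NaCl (15 s, 30 µl/min). Bulk signal excluded, then fitted to a two-site heterogeneous ligand model; n = 3, mean ± SD.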"}, "[9]": {"test_system": "rNav1.2a/Kv2.1 VSD II paddle chimera", "assay_type": "cell-based, rat"}, "Nav channel": {"test_system": "Nav channel", "details": "ref Crest et al., 1992; cited from earlier work"}, "Kv1.1": {"test_system": "Kv1.1", "details": "ref Crest et al., 1992; cited from earlier work"}, "Kv1.3": {"test_system": "Kv1.3", "details": "ref Crest et al., 1992; cited from earlier work"}, "[10]": {"details": "SPR, Biacore T200, 25°C, pH 7.2, 15–2,000 nM, mean ± SD"}}, "note": "Like-named read-outs stand apart in the source and are kept apart here."}
{"molecule": "AaHI: α-scorpion toxin from Androctonus australis Hector", "values": [{"measurement": "voltage-dependent K^+ current inhibition, VSD IV paddle chimera", "setting": "[1]; 100 nM toxin, 300-ms depolarization, holding −90 mV", "result": "robust voltage-dependent K^+ current inhibition"}, {"measurement": "depolarizing shift in midpoint (V1/2), VSD IV paddle chimera", "setting": "[1]; 100 nM toxin, Boltzmann fit, n = 3, holding −90 mV, tail −60 mV", "result": "~15", "unit": "mV"}, {"measurement": "effect on WT Kv2.1 K^+ current", "setting": "WT rKv2.1", "result": "insensitive"}]}
{"molecule": "AaHII: α-scorpion toxin from Androctonus australis Hector", "values": [{"measurement": "inhibition of R1629A/L1630A double mutant chimera", "setting": "[2]", "result": "strongly inhibits the double mutant"}, {"measurement": "Kd", "setting": "[3]", "result": "205 ± 23", "unit": "nM"}, {"measurement": "interaction with rNav1.2a/Kv2.1 VSD II paddle chimera", "setting": "[4]", "result": "no interaction was observed"}, {"measurement": "binding to VSD IV paddle (rNav1.2a/Kv2.1 chimeras)", "setting": "[5]", "result": "shown to bind to the VSD IV paddle motif in rNav1.2a"}, {"measurement": "Kd", "setting": "[6]", "result": "235 ± 24", "unit": "nM"}, {"measurement": "SPR effect on VSD II paddle motif at high toxin concentration", "setting": "[7]", "result": "did not notice an effect"}, {"measurement": "inhibition of WT rNav1.2a/Kv2.1 VSD IV chimera compared with double mutant", "setting": "[1]; 100 nM AaHII", "result": "influenced to a much lesser extent"}, {"measurement": "Kd", "setting": "rNav1.2a; read-out: affinity for WT rNav1.2a, WT rNav1.2a, ref Wang et al., 2011", "result": "~5", "unit": "nM"}, {"measurement": "dissociation rate constant kd1", "setting": "[8]; [10]", "result": "0.000979 ± 0.00014", "unit": "s⁻¹"}, {"measurement": "dissociation rate constant kd2", "setting": "[8]; [10]", "result": "0.0281 ± 0.0058", "unit": "s⁻¹"}, {"measurement": "high affinity KD1 (kd1/ka1)", "setting": "[8]; [10]", "result": "479 ± 241", "unit": "nM"}, {"measurement": "RUmax1", "setting": "[8]; high affinity site", "result": 135}, {"measurement": "RUmax2", "setting": "[8]; lower affinity site", "result": 23}]}
{"molecule": "CssIV: β-scorpion toxin from Centruroides suffusus suffusus", "values": [{"measurement": "depolarizing shift in V1/2, VSD II chimera", "setting": "[9]; 1 µM toxin, Boltzmann fit, n = 3, holding −90 mV, tail −60 mV", "result": "~14", "unit": "mV"}, {"measurement": "V1/2 in the presence of toxin, VSD II chimera", "setting": "[9]; 1 µM toxin, control 33 ± 2 mV, mean ± SEM, n = 3, holding −90 mV, tail −60 mV", "result": "47 ± 1", "unit": "mV"}, {"measurement": "concentration required to begin inhibiting the rNav1.2a/Kv2.1 VSD II paddle chimera", "setting": "[9]; Xenopus oocytes, ∼22°C", "result": 1, "unit": "µM"}, {"measurement": "influence on VSD IV chimera", "setting": "[1]; 1 µM toxin, n = 3, holding −90 mV, tail −60 mV", "result": "does not influence the VSD IV chimera"}]}
{"molecule": "kaliotoxin [KTX]", "values": [{"measurement": "influence on Nav channel function", "setting": "Nav channel", "result": "does not influence Nav channel function"}, {"measurement": "Kv1.1 pore block", "setting": "Kv1.1", "result": "blocks"}, {"measurement": "Kv1.3 pore block", "setting": "Kv1.3", "result": "blocks"}]}
{"molecule": "B1", "values": [{"measurement": "binding to VSD IV paddle (rNav1.2a/Kv2.1 chimeras)", "setting": "[5]", "result": "can also bind to the VSD IV paddle"}, {"measurement": "Kd", "setting": "rNav1.2a; read-out: apparent KD, rNav1.2a, ref Bosmans et al., 2008", "result": "25 to 121", "unit": "nM"}]}
